The structures appear in SMILES notation.

The source of these data is ChEMBL document CHEMBL1148355, “Inhibition of group IVA cytosolic phospholipase A2 by novel 2-oxoamides in vitro, in cells, and in vivo” (J Med Chem, 2004).

Test [1] deals with T1, Cytosolic phospholipase A2 (Homo sapiens) (UniProt P47712).
T1 sequence (whole entry): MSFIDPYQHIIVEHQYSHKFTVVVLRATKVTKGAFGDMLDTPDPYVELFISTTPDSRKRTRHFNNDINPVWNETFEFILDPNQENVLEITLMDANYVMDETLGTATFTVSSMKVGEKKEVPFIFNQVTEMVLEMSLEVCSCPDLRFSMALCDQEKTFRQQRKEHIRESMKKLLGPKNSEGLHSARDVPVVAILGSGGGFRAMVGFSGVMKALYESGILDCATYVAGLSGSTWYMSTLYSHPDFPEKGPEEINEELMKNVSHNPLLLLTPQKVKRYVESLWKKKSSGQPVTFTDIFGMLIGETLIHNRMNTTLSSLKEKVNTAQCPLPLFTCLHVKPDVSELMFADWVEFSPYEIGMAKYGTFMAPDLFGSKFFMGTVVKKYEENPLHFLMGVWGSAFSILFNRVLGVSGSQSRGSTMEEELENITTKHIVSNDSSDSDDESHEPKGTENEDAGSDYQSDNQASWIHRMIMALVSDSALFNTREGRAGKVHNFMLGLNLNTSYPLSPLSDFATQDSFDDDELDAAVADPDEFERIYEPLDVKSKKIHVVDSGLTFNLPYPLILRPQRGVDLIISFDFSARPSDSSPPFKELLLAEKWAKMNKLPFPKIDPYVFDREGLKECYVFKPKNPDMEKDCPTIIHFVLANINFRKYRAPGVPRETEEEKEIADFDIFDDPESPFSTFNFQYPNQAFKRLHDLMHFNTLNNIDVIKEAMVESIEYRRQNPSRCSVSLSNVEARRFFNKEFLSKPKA
Kind of test: Mole fraction of compound in the total substrate interface required to inhibit human GIVA PLA2 by 50%. Put shortly: (§1)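 GIVA PLA2 activity measured on mixed micelles of TX-100 (400 μM), 1-palmitoyl-2-[14C]arachidonoyl PC (97 μM) and PIP2 (3 μM, 0.6 mol %). Inhibitor surface mole fraction varied within the micelles; percent inhibition calculated relative to a DMSO control. Xi(50) is the mole fraction giving 50% inhibition, obtained by a logarithmic or linear fit.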

The target in test [2] is T1, Cytosolic phospholipase A2 (Homo sapiens). Kind of test: Percent inhibition of human GIVA PLA2 by the compound at a concentration (mole fraction) of 0.05. Put shortly:
as §1

Test [3] has the same target. As to the kind of experiment: Percent inhibition of human GIVA PLA2 by the compound at a concentration (mole fraction) of 0.01. Put shortly: as §1
Test [4] shares this target. As to the kind of experiment: Percent inhibition of human GIVA PLA2 by the compound at a concentration (mole fraction) of 0.08. Put shortly: as §1
The species entered for test [5] is Mus musculus. Kind of test: Compound was tested on P388D1 macrophage-like cell line (AA-derived products) for inhibition of the GIVA PLA2 in the long-term lipopolysaccharide. The class given is functional, organism-based.
For test [6], the system named is Rattus norvegicus. As to the kind of experiment: Compound was tested for in vivo analgesic activity in rat. It counts as functional.
Test [7] is filed under the species Mus musculus. Kind of test: Compound was tested on P388D1 macrophage-like cell line (PGE2 production) for inhibition of the GIVA PLA2 in the long-term lipopolysaccharide. It counts as functional, organism-based. Put shortly: (§2)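 P388D1 murine macrophages plated at 10^6 cells/well and left to adhere overnight. Starved 1 h in 0.2% FCS medium. Compound added in DMSO (<0.5% v/v) 30 min before 100 ng/mL LPS for 18 h. Medium PGE2 measured by enzyme immunoassay and normalized to DMSO/LPS controls. IC50 taken from a logarithmic fit.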

Test [8] has as its system Rattus norvegicus. As to the kind of experiment: Compound was tested for in vivo antiinflammatory activity in rat. It counts as functional, organism-based. Put shortly:
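Carrageenan paw edema in Fisher 344 rats (150–200 g), both sexes. Edema induced by 0.1 mL 2% w/v carrageenan in saline, intradermal into the right footpad. Compound suspended in Tween 80/water and given ip at the same time. Rats killed at 3.5 h, injected minus uninjected paw weight taken, and % inhibition calculated vs water controls. Four concentrations tested, two groups of five; mean of two experiments.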

Test [9] addresses T1, Cytosolic phospholipase A2 (Homo sapiens). Kind of test: Percent inhibition of human GIVA PLA2 by the compound at a concentration (mole fraction) of 0.02. Put shortly:
as §1

The species entered for test [10] is Mus musculus. As to the kind of experiment: Tested on P388D1 macrophage-like cell line (AA-derived products) for inhibition of the GIVA PLA2 in the long-term lipopolysaccharide. The class given is functional, organism-based.
Test [11] is filed under the species Mus musculus. As to the kind of experiment: Tested on P388D1 macrophage-like cell line (PGE2 production) for inhibition of the GIVA PLA2 in the long-term lipopolysaccharide. It counts as functional, organism-based. Put shortly:
as §2

Where [12] appears, read: in the assay text read “of 0.091” for “of 0.01”.

In test [1], `CCCCCCCCCCC(=O)C(=O)N[C@H](CCCC)CCC(=O)O` registered an X1(50) of 0.068.
The term inhibition denotes the relative decrease from the control value, in per cent. Higher therefore signals a strong effect. As to `CCCCCCCC/C=C\CCCCCCCCNC(=O)C(=O)CCCCCCCCCCCCCC`, the inhibition in [2] is 0%.
`CCCCCCCC/C=C\CCCCCCCCNC(=O)C(=O)CCCCC` gave an inhibition in test [3] of 0%.
On to `CCCCCCCCCCOC[C@H](CCC(=O)O)NC(=O)C(=O)CCCCCCCCCC`, for which the X1(50) in test [1] turned out to be 0.045.
Same read-out and setting: then `CCCCCCCCCCOC[C@@H](CCC(=O)O)NC(=O)C(=O)CCCCCCCCCC`, with 0.047.
Take `CCCCCCCCCCCCCCC(=O)C(=O)NCCCC(=O)OC`: in test [4], the inhibition came out at 0%.
The IC50 is the concentration needed to halve the response being measured. On to `CCCCCCCCCCC(=O)C(=O)N[C@@H](CCCC)CCC(=O)O`, for which the X1(50) in [1] turned out to be 0.009. In addition, the half-maximal inhibitory concentration (IC50) in the test filed under Mus musculus [5] came to 7.6 µM; in the test filed under Mus musculus [7], 5.8 µM. In addition, the Analgesic activity in the test on Rattus norvegicus [6] came out at 63%. Besides, the EC50 in the test with Rattus norvegicus [8] worked out at 0.1 mmol/kg.
`CCCCCCCCCCCCCCCCNC(=O)C(=O)CC` came in with an inhibition in test [3] of 0%.
`CCCCCCCCCCCCCCC(=O)C(=O)NCCCCC` gave an inhibition in [9] of 22%.
Compound `CCCCCCC(=O)C(=O)N[C@H](CCC(=O)O)Cc1ccccc1` displayed an inhibition in [3] (setting [12]) of 24%.
Consider `CCCCCCCCCCCCCC(=O)C(N)=O`, for which the inhibition in test [3] amounted to 0%.
`CCCCCCCCCCCCCCCC(=O)NCCCC(=O)O` gave an inhibition in test [4] of 22%.
With `CCCCCCCCCCCCCC(=O)C(=O)N[C@@H](C)CCC(=O)O`, the X1(50) in test [1] amounted to 0.021.
Same read-out and setting: for `CCCCCCCCCCC(=O)C(=O)N[C@H](CCC(=O)O)CC(C)C` the value was 0.021.
On the same count and under the same terms, then `CCCCCCCCCCCCCC(=O)C(=O)N[C@@H](CCCC)CCC(=O)O`, with 0.01.
In test [2], `CCCCCCC(=O)C(=O)NCCCC(=O)O` registered an inhibition of 0%.
With `CCCCCCCCCCCCCCC(=O)C(=O)NCCCC(=O)O`, the results for the IC50 in the test filed under Mus musculus [10] and in the test listed under Mus musculus [11] were 8.6 µM and 7.8 µM, respectively. This compound also showed an X1(50) in [1] of 0.017. For the same compound, in the test on Rattus norvegicus [6], the Analgesic activity was 93%. In the test on Rattus norvegicus [8], this compound gave an EC50 of 0.01 mmol/kg.
For `CCCCCCCCCCCCCC(=O)C(=O)N1CCC[C@H]1CCC(=O)O`, in test [3] (setting [12]), the inhibition was 24%.
Consider `CCCCCCCCCCCCCC(=O)C(=O)N[C@H](CCC(=O)O)CC(C)C`, for which the X1(50) in test [1] was 0.017. The IC50 came to 4.6 µM in the test listed under Mus musculus [5] and 10 µM in the test filed under Mus musculus [7]. Besides, in the test on Rattus norvegicus [6], the Analgesic activity is on record as 69%. In addition, in the test on Rattus norvegicus [8], the EC50 came to 0.008 mmol/kg.
In test [3], `NC(=O)C(=O)CCCCc1ccccc1` had an inhibition of 0%.
In turn, `CCCCCCCCCCC(=O)C(=O)N1CCC[C@H]1CCC(=O)O` gave an inhibition in test [3] (setting [12]) of 0%.
In turn, `CCCCCCCCCCCCCC(=O)C(=O)N[C@H](CCC(=O)O)Cc1ccccc1` came in with an X1(50) in test [1] of 0.035.
